Drawing on ChEMBL document CHEMBL1687720 (Antimicrob Agents Chemother, 2009), this text covers FIC50 and Activity for 3 molecules.

Molecules are shown by their SMILES. Active and inactive are the calls of the source. The rule behind the calls is not given here.

Data set [1] has as its system Plasmodium falciparum. Put plainly: Antiplasmodial activity against chloroquine-resistant Plasmodium falciparum K1 in presence of artemether. Format: functional.
Data set [2] deals with Plasmodium falciparum. Put plainly: Antiplasmodial activity against chloroquine-resistant Plasmodium falciparum K1 in presence of quinine. The class given is functional.
In data set [3] the test system is A549. Briefly: Effect on thioredoxin reductase expression in human A549 cells assessed as transcript level at 166 nM after 24 hrs by RT-qPCR analysis relative to untreated control. The class given is functional. As to conditions: in the assay text read “166 uM” for “166 nM”. Put shortly:
(§1)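 A549 cells are seeded at 2.5 × 10^5 per 25-cm2 well. At 40–45% confluence they are treated for 24 h with 166 or 662 μM, 158 or 315 μM, or 5 or 24 μM compound; controls receive <5% DMSO. Total RNA is DNase-treated and qRT-PCR is run in quadruplicate. Values are normalized to GAPDH and given as % of untreated control.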

Data set [4] has as its system A549. Put plainly: Effect on glutathione S-transferase expression in human A549 cells assessed as transcript level at 662 nM after 24 hrs by RT-qPCR analysis relative to untreated control. As to conditions: in the assay text read “662 µM” for “662 nM”. Format: functional. Put shortly: as §1
For orientation: In qPCR the cycle at which signal appears reflects the starting amount.

Data set [5] concerns the target T1, Glutathione reductase, mitochondrial (Homo sapiens) (UniProt P00390).
T1 sequence (whole entry): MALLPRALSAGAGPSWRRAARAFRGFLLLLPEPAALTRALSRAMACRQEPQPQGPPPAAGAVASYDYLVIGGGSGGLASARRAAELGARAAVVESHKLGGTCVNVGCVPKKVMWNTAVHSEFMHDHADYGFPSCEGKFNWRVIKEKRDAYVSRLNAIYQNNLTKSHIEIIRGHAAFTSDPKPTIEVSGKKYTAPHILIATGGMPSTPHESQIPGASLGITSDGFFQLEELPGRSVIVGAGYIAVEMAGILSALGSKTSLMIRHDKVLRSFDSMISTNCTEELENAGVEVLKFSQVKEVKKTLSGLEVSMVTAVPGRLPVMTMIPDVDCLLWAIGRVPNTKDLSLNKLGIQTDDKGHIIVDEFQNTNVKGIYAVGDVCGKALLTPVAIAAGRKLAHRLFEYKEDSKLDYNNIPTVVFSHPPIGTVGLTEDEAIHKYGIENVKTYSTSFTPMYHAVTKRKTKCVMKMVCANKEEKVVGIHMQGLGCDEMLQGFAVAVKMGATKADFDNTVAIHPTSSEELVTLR
Put plainly: Inhibition of glutathione reductase in human A549 cells assessed as enzyme activity at 166 µM after 24 hrs relative to untreated control. More on the design: scale not given: the % may be the effect or the level left.

In data set [6] the test system is A549. Put plainly: Inhibition of glutathione S-transferase in human A549 cells assessed as enzyme activity at 166 µM after 24 hrs relative to untreated control. More on the design: scale not given: the % may be the effect or the level left.
For data set [7], the system named is A549. Put plainly: Inhibition of glutathione S-transferase in human A549 cells assessed as enzyme activity at 662 µM after 24 hrs relative to untreated control. More on the design: scale not given: the % may be the effect or the level left.
Data set [8] concerns A549. Put plainly: Effect on glutathione reductase expression in human A549 cells assessed as transcript level at 158 nM after 24 hrs by RT-qPCR analysis relative to untreated control. As to conditions: in the assay text read “158 µM” for “158 nM”. The class given is functional. Summed up:
as §1

Data set [9] concerns A549. Briefly: Effect on glutathione peroxidase expression in human A549 cells assessed as transcript level at 158 nM after 24 hrs by RT-qPCR analysis relative to untreated control. As to conditions: in the assay text read “158 µM” for “158 nM”. Format: functional. Summed up:
as §1

Data set [10] concerns the target T1, Glutathione reductase, mitochondrial (Homo sapiens). Put plainly: Inhibition of glutathione reductase in human A549 cells assessed as enzyme activity at 158 µM after 24 hrs relative to untreated control. The arrangement: scale not given: the % may be the effect or the level left.
The test system of data set [11] is A549. Put plainly: Inhibition of glutathione peroxidase in human A549 cells assessed as enzyme activity at 158 µM after 24 hrs relative to untreated control. More on the design: scale not given: the % may be the effect or the level left.
In data set [12] the target is T2, Thioredoxin reductase (Homo sapiens, UniProt Q16881+Q9NNW7+Q86VQ6). Put plainly: Inhibition of thioredoxin reductase in human A549 cells assessed as enzyme activity at 158 µM after 24 hrs by DTNB assay relative to untreated control. The arrangement: scale not given: the % may be the effect or the level left.
The test system of data set [13] is Plasmodium falciparum. Briefly: Upregulation of glutathione synthetase mRNA level in Plasmodium falciparum 3D7 trophozoites at 126 nM after 12 hrs by RT-qPCR analysis relative to untreated control. Format: functional. Summed up:
(§2)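 Synchronized 3D7 trophozoites in RPMI/Albumax culture at 37°C under 3% O2, 3% CO2 were exposed 12, 15 or 18 h, then harvested by 0.02% saponin lysis. RNA was reverse-transcribed and analyzed by real-time PCR in quadruplicate. Quantification used ΔΔCT with 18S rRNA reference (LDH also checked), expressed as % of untreated control.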

Data set [14] has as its system Plasmodium falciparum. Put plainly: Upregulation of thioredoxin reductase mRNA level in Plasmodium falciparum 3D7 trophozoites at 126 nM after 12 hrs by RT-qPCR analysis relative to untreated control. Format: functional, organism-based. Put shortly:
as §2

The next data set deals with Plasmodium berghei. Briefly: Antimalarial activity against Plasmodium berghei infected in mouse assessed as reduction in parasite load at 10 mg/kg for 4 days treated postinfection measured on day 9. The class given is functional. The arrangement: scale not given: the % may be the effect or the level left. Summed up: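 Murine P. berghei model; compound given subcutaneously at 10 mg/kg for 4 days postinfection; parasitemia compared with untreated controls (n = 13 per group) on days 4, 7 and 9; significance by Fisher's exact test.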

Data set [15] concerns A549. Put plainly: Effect on thioredoxin reductase expression in human A549 cells assessed as transcript level at 24 nM after 24 hrs by RT-qPCR analysis relative to untreated control. Format: functional. The note with it: in the assay text read “24 µM” for “24 nM”. Put shortly:
as §1

Data set [16] concerns A549. Put plainly: Cytotoxicity against human A549 cells after 24 hrs by Trypan blue assay. The note with it: a549, 24 h.
In data set [17] the target is T2, Thioredoxin reductase. Briefly: Inhibition of thioredoxin reductase in human A549 cells assessed as enzyme activity at 5 µM after 24 hrs by DTNB assay relative to untreated control. More on the design: scale not given: the % may be the effect or the level left.
Data set [18] has as its target T2, Thioredoxin reductase. Briefly: Inhibition of thioredoxin reductase in human A549 cells assessed as enzyme activity at 24 µM after 24 hrs by DTNB assay relative to untreated control. The arrangement: scale not given: the % may be the effect or the level left.
The subject of data set [19] is A549. Put plainly: Effect on glutathione peroxidase expression in human A549 cells assessed as transcript level at 5 µM after 24 hrs by RT-qPCR analysis relative to untreated control.

On to `O=c1oc2c(O)c(O)cc3c(=O)oc4c(O)c(O)cc1c4c23` [ELLAGIC ACID], for which the FIC50 in the data set on Plasmodium falciparum [1] and in the data set on Plasmodium falciparum [2] was 1 throughout. In addition, the Activity was 115% with A549 [3]; 131% in the data set with A549 [4]; 87% in data set [5]; 109% with A549 [6]; 101% with A549 [7].

Take `O=c1oc2c(O)c(O)c(O)c3c(=O)oc4c(O)c(O)cc1c4c23` [FLAVELLAGIC ACID]: the Activity with A549 [8] came to 105%; with A549 [9], 107%; in data set [10], 87%; in the data set with A549 [11], 122%; on Thioredoxin reductase [12], 91%.

For `O=c1oc2c(O)c(O)c(O)c3c(=O)oc4c(O)c(O)c(O)c1c4c23` [CORULEOELLAGIC ACID], the Activity in the data set with Plasmodium falciparum [13] was 128%; in the data set on Plasmodium berghei it was 50%; in the data set on A549 [15], 73%; in the data set on A549 [16] it was “Non-toxic”; at Thioredoxin reductase [17], 42%; on Thioredoxin reductase [18] it was 45%. In addition, the Activity with A549 [19] was 51%. The outcome in the data set with Plasmodium falciparum [14] was inactive.
